This is an account of results in ChEMBL document CHEMBL1143844, “Biochemical studies on the mechanism of human immunodeficiency virus type 1 reverse transcriptase resistance to 1-(beta-D-dioxolane)thymine triphosphate” (Antimicrob Agents Chemother, 2007).

The nature of assay [1]: Inhibition of HIV1 reverse transcriptase 41L/67N/70R/184V/210W/215Y mutant in presence of 5 mM ATP by heteropolymeric DNA polymerase assay. The arrangement: species or system Human immunodeficiency virus 1. In short, it runs like this:
(§1)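 Heteropolymeric DNA polymerase assay with ATP added at 5 mM. Purified HIV-1 RT at 30–100 pM acts on a plate-bound DNA primer with a 5′-A12-(GTCA)5-3′ template. dATP, dGTP, dCTP and BrdUTP at 1.0 μM each. Incubation 180 min at 33°C. BrdUMP incorporation read via anti-BrdU-AP at 405 nm after NaOH dehybridization. IC50 from seven inhibitor concentrations, at least two experiments in duplicate.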

Assay [2] in a line: Inhibition of HIV1 reverse transcriptase 75I/77L/116Y/151M/184V mutant by heteropolymeric DNA polymerase assay. The arrangement: species or system Human immunodeficiency virus 1. In short, it runs like this:
(§2)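 Purified p66/p51 HIV-1 RT, or p66 homodimer for 65R, at 30–100 pM (about 1.5–4.5 mU/well). Plate-bound 18-mer DNA primer on a 50-base 5′-A12-(GTCA)5-3′ DNA template. dATP, dGTP, dCTP and BrdUTP at 1.0 μM each, no ATP. Buffer: HEPES 50 mM pH 7.3, 10 mM MgCl2. Incubation 180 min at 33°C, NaOH dehybridization, anti-BrdU-AP tracer, A405. IC50 from seven inhibitor concentrations, at least two experiments in duplicate.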

The target of assay [3] is T1, Human immunodeficiency virus type 1 reverse transcriptase (Human immunodeficiency virus 1, UniProt Q72547). The assay can be described thus: Inhibition of HIV1 LAI reverse transcriptase wild type in presence of 5 mM ATP by heteropolymeric DNA polymerase assay. The gist of the method:
(§3)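 Heteropolymeric DNA assay with 5 mM ATP added: immobilized 18-mer primer, 5′-A12-(GTCA)5 50-mer template, dATP/dGTP/dCTP/BrdUTP at 1.0 μM each, HEPES 50 mM pH 7.3, MgCl2 10 mM. RT 30–100 pM, incubated at 33°C for 180 min. NaOH strand separation, then anti-BrdU-AP detection at 405 nm. IC50 fitted from seven inhibitor concentrations; two to four runs in duplicate.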

A short description of assay [4]: Inhibition of HIV1 reverse transcriptase wild type HXB2(a) in presence of 5 mM ATP by heteropolymeric DNA polymerase assay. The arrangement: species or system Human immunodeficiency virus 1. In short, it runs like this: as §3
Assay [5] can be described thus: Inhibition of HIV1 LAI reverse transcriptase 65R mutant in presence of 5 mM ATP by heteropolymeric DNA polymerase assay. The arrangement: species or system Human immunodeficiency virus 1. The gist of the method:
as §1

Assay [6] concerns the target T1, Human immunodeficiency virus type 1 reverse transcriptase. The assay can be described thus: Inhibition of HIV1 pNL4-3 reverse transcriptase wild type pNL4-3 in presence of 5 mM ATP by heteropolymeric DNA polymerase assay. The gist of the method:
as §3

Assay [7] in a line: Inhibition of HIV1 reverse transcriptase 184V mutant in presence of 5 mM ATP by heteropolymeric DNA polymerase assay. The arrangement: species or system Human immunodeficiency virus 1. The gist of the method:
as §1

The nature of assay [8]: Inhibition of HIV1 reverse transcriptase 41L/69S-SG/210W/215Y mutant in presence of 5 mM ATP by heteropolymeric DNA polymerase assay. The arrangement: species or system Human immunodeficiency virus 1. The gist of the method: as §1
Assay [9] can be described thus: Inhibition of HIV1 reverse transcriptase 75I/77L/116Y/151M/184V mutant in presence of 5 mM ATP by heteropolymeric DNA polymerase assay. The arrangement: species or system Human immunodeficiency virus 1. The gist of the method:
as §1

Assay [10] is described as follows: Inhibition of HIV1 HXB2 reverse transcriptase 41L/67N/70R/215Y/219Q mutant in presence of 5 mM ATP by heteropolymeric DNA polymerase assay.
Assay [11] deals with T1, Human immunodeficiency virus type 1 reverse transcriptase. The assay can be described thus: Inhibition of HIV1 LAI reverse transcriptase wild type LAI by heteropolymeric DNA polymerase assay. The gist of the method:
(§4)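 Heteropolymeric assay without ATP: plate-bound 18-mer DNA primer (~110 nM) with 50-mer 5′-A12-(GTCA)5 template (190 nM). dATP, dGTP, dCTP and BrdUTP at 1.0 μM each, in HEPES 50 mM pH 7.3, MgCl2 10 mM. RT 30–100 pM, 33°C for 180 min, then NaOH dehybridization and anti-BrdU-AP tracer read at 405 nm. IC50 from seven triphosphate concentrations; two to four runs in duplicate.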

Assay [12] is described as follows: Inhibition of HIV1 reverse transcriptase wild type HXB2(b) in presence of 5 mM ATP by heteropolymeric DNA polymerase assay. The arrangement: species or system Human immunodeficiency virus 1. The gist of the method: as §3
A short description of assay [13]: Inhibition of HIV1 reverse transcriptase 75I/77L/116Y/151M mutant by heteropolymeric DNA polymerase assay. The arrangement: species or system Human immunodeficiency virus 1. The gist of the method: as §2
Assay [14] addresses T1, Human immunodeficiency virus type 1 reverse transcriptase. Briefly: Inhibition of HIV1 pNL4-3 reverse transcriptase wild type pNL4-3 by heteropolymeric DNA polymerase assay. The gist of the method: as §4
Assay [15] in a line: Inhibition of HIV1 reverse transcriptase wild type HXB2(a) in presence of 5'-A12-(GTCA)5-3' by heteropolymeric DNA polymerase assay. The arrangement: species or system Human immunodeficiency virus 1. In short, it runs like this: (§5)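 Heteropolymeric DNA assay containing 5 mM ATP on the 5′-A12-(GTCA)5 template, with each dNTP (BrdUTP in place of TTP) at 1 μM or, in the modified version, 20 μM. HEPES 50 mM pH 7.3, MgCl2 10 mM, 33°C for 180 min, then NaOH step and anti-BrdU-AP readout at 405 nm. Mean IC50 from at least two runs in duplicate.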

A short description of assay [16]: Inhibition of HIV1 reverse transcriptase 41L/69S-SG/210W/215Y mutant by heteropolymeric DNA polymerase assay. The arrangement: species or system Human immunodeficiency virus 1. The gist of the method: as §2
Assay [17] in a line: Inhibition of HIV1 reverse transcriptase wild type HXB2(a) in presence of 1 uM dNTP by heteropolymeric DNA polymerase assay. The arrangement: species or system Human immunodeficiency virus 1. In short, it runs like this: as §5
Assay [18] in a line: Inhibition of HIV1 reverse transcriptase 75I/77L/116Y/151M mutant in presence of 5 mM ATP by heteropolymeric DNA polymerase assay. The arrangement: species or system Human immunodeficiency virus 1. In short, it runs like this:
as §1

The nature of assay [19]: Inhibition of HIV1 pNL4-3 reverse transcriptase 115F mutant in presence of 5 mM ATP by heteropolymeric DNA polymerase assay. The arrangement: species or system Human immunodeficiency virus 1. The gist of the method:
as §1

Assay [20] in a line: Inhibition of HIV1 pNL4-3 reverse transcriptase 115F mutant by heteropolymeric DNA polymerase assay. The arrangement: species or system Human immunodeficiency virus 1. In short, it runs like this:
as §2

Assay [21] in a line: Inhibition of HIV1 reverse transcriptase 184V mutant by heteropolymeric DNA polymerase assay. The arrangement: species or system Human immunodeficiency virus 1. In short, it runs like this:
as §2

Assay [22] can be described thus: Inhibition of HIV1 reverse transcriptase 41L/67N/70R/210W/215Y mutant in presence of 20 uM dNTP by heteropolymeric DNA polymerase assay. The arrangement: species or system Human immunodeficiency virus 1. In short, it runs like this: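 DNA polymerase assay with 5 mM ATP and purified HIV-1 RT (HXB2 background) on a plate-bound primer with a 5′-A12-(GTCA)5-3′ template. Each dNTP (dATP, dGTP, dCTP, BrdUTP) is set at either 1 μM or 20 μM. Incubation 180 min at 33°C, anti-BrdU-AP readout at 405 nm. IC50 from at least two experiments in duplicate. Fold change is relative to wild-type RT at the same dNTP level.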

The nature of assay [23]: Inhibition of HIV1 reverse transcriptase wild type HXB2(a) in presence of 3.2 mM ATP by prA/odT assay. The arrangement: species or system Human immunodeficiency virus 1.
Assay [24] is described as follows: Inhibition of HIV1 reverse transcriptase 41L/69S-SG/210W/215Y mutant in presence of 5'-A12-(GTCA)5-3' by heteropolymeric DNA polymerase assay.

Turning to `Cc1cn([C@H]2C[C@H](N=[N+]=[N-])[C@@H](COP(=O)(O)OP(=O)(O)OP(=O)(O)O)O2)c(=O)[nH]c1=O` [ZIDOVUDINE TRIPHOSPHATE], the IC50 in assay [1] turned out to be 0.9 µM; in assay [2], 10.6 µM; in assay [3], 0.3 µM; in [4], 0.46 µM; in assay [5], 0.61 µM; in assay [6], 0.42 µM. The IC50 in assay [7] turned out to be 0.52 µM; in assay [8], 4.4 µM; in assay [9], 22 µM; in [10], 2.5 µM; in assay [11] it was 0.08 µM; in assay [12] it was 0.48 µM. The half-inhibitory concentration (IC50) in [13] amounted to 5.1 µM; in [14], 0.13 µM; in [15] it was 0.46 µM; in assay [16], 0.16 µM; in assay [17] it was 0.46 µM; in assay [18], 9 µM. Further, the IC50 in [19] was determined as 0.55 µM; in [20], 0.13 µM; in assay [21] it was 0.25 µM; in assay [22] it was 16 µM; in assay [24], 4.4 µM. In assay [23], the Ki turned out to be 0.0054 µM.

Turning to `C[C@H](Cn1cnc2c(N)ncnc21)OCP(=O)(O)OP(=O)(O)OP(=O)(O)O`, the IC50 was 5.9 µM in assay [1]; 2.9 µM in [2]; 1.3 µM in [3]; 3.3 µM in [4]; 21 µM in assay [5]; 4 µM in [6]. Also, the IC50 amounted to 2.3 µM in assay [7]; 24 µM in assay [8]; 4.6 µM in assay [9]; 10.5 µM in assay [10]; 0.55 µM in assay [11]; 3.2 µM in assay [12]. The IC50 in assay [13] was 8 µM; in assay [14] it was 1.2 µM; in [15], 3.3 µM; in assay [16], 3.7 µM; in assay [17] it was 3.3 µM; in assay [18], 11 µM. For the same compound, the IC50 in [19] was 3.7 µM; in assay [20], 1.1 µM; in [21] it was 2.2 µM; in [22] it was 49 µM; in assay [24], 24 µM.

On to `Cc1cn([C@H]2CO[C@@H](COP(=O)(O)OP(=O)(O)OP(=O)(O)O)O2)c(=O)[nH]c1=O`, for which the concentration for half-maximal inhibition (IC50) amounted to 0.7 µM in assay [1]; 7.1 µM in assay [2]; 0.19 µM in assay [3]; 0.38 µM in assay [4]; 0.75 µM in [5]; 0.3 µM in [6]. In addition, the 50% inhibitory concentration (IC50) was found to be 0.5 µM in assay [7]; 1.6 µM in assay [8]; 15 µM in assay [9]; 0.84 µM in assay [10]; 0.11 µM in [11]; 0.38 µM in assay [12]. The IC50 was determined as 2.1 µM in [13]; 0.1 µM in assay [14]; 0.38 µM in assay [15]; 0.11 µM in [16]; 0.38 µM in assay [17]; 6.1 µM in assay [18]. The IC50 in [19] is 0.2 µM; in [20] it was 0.08 µM; in [21], 0.18 µM; in [22] it was 2.4 µM; in assay [24] it was 1.6 µM. For the same compound, in [23], the inhibitory constant (Ki) turned out to be 0.0028 µM.
